In ChEMBL document CHEMBL1138555, “N-acylated and N,N'-diacylated imidazolidine-2-thione derivatives and N,N'-diacylated tetrahydropyrimidine-2(1H)-thione analogues: synthesis and antiproliferative activity” (Eur J Med Chem, 2009):
The source made the active and inactive calls. The rule behind the calls is not given here.

Legend:
[1] = tested on: Human immunodeficiency virus 1; test: Antiviral activity against HIV1 in human MT4 cells assessed as prevention of virus-induced cytopathogenicity; type: functional, organism-based
How it was run: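 MT-4 cells, 1 × 10⁴ per well, with serial compound dilutions from a 100 mM DMSO stock. Infected with HIV-1 at 100 CCID50. Four-day incubation at 37 °C, then viable cells measured by MTT. Read-out is inhibition of virus-induced cytopathogenicity, assessed at non-cytotoxic concentrations.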

HOP-62 = test: Growth inhibition of human HOP62 cells after 48 hrs by sulforhodamine B assay; type: functional; conditions: HOP-62, 48 h
How it was run: (§1)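 NCI screen panel. Five 10-fold concentrations from 10^-4 to 10^-8 M. Exposure for the last 48 h of a 72 h incubation. Growth estimated by sulforhodamine B protein assay. GI50 is the concentration giving 50% growth inhibition. Where that level was not reached or was exceeded, the value is given as above or below the highest or lowest concentration tested.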

NCI-H460 = test: Growth inhibition of human NCI-H460 cells after 48 hrs by sulforhodamine B assay; type: functional; conditions: NCI-H460, 48 h; how it was run: as §1
PC-3 = test: Growth inhibition of human PC3 cells after 48 hrs by sulforhodamine B assay; type: functional; conditions: PC-3, 48 h; how it was run: as §1
UACC-62 = test: Growth inhibition of human UACC62 cells after 48 hrs by sulforhodamine B assay; type: functional; conditions: UACC-62, 48 h
How it was run: (§2)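 NCI in vitro panel screen. Compounds tested at five 10-fold dilutions, 10^-4 to 10^-8 M. Cells in 96-well plates were exposed for the last 48 h of a 72 h incubation. Viability/growth was read by sulforhodamine B protein assay. GI50 is the concentration giving 50% growth inhibition. Values beyond the tested range are reported as greater or less than the maximum or minimum concentration.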

M14 = test: Growth inhibition of human M14 cells after 48 hrs by sulforhodamine B assay; type: functional; conditions: M14, 48 h; how it was run: as §1
SNB-75 = test: Growth inhibition of human SNB75 cells after 48 hrs by sulforhodamine B assay; type: functional; conditions: SNB-75, 48 h; how it was run: as §2
SK-OV-3 = test: Growth inhibition of human SKOV3 cells after 48 hrs by sulforhodamine B assay; type: functional; conditions: SK-OV-3, 48 h; how it was run: as §1
SR = test: Growth inhibition of human SR cells after 48 hrs by sulforhodamine B assay; type: functional; how it was run: as §2
LOX IMVI = test: Growth inhibition of human LOXIMVI cells after 48 hrs by sulforhodamine B assay; type: functional; how it was run: as §1
MDA-MB-231 = test: Growth inhibition of human MDA-MB-231 cells after 48 hrs by sulforhodamine B assay; type: functional; conditions: MDA-MB-231, 48 h; how it was run: as §1
HT-29 = test: Growth inhibition of human HT-29 cells after 48 hrs by sulforhodamine B assay; type: functional; conditions: HT-29, 48 h; how it was run: as §1
U-251 = test: Growth inhibition of human U251 cells after 48 hrs by sulforhodamine B assay; type: functional; conditions: U-251, 48 h; how it was run: as §2
SW-620 = test: Growth inhibition of human SW620 cells after 48 hrs by sulforhodamine B assay; type: functional; conditions: SW-620, 48 h; how it was run: as §2
OVCAR-3 = test: Growth inhibition of human OVCAR-3 cells after 48 hrs by sulforhodamine B assay; type: functional; conditions: OVCAR-3, 48 h; how it was run: as §1
HCT-116 = test: Growth inhibition of human HCT116 cells after 48 hrs by sulforhodamine B assay; type: functional; conditions: HCT-116, 48 h; how it was run: as §1
SN12C = test: Growth inhibition of human SN12C cells after 48 hrs by sulforhodamine B assay; type: functional; how it was run: as §2
COLO 205 = test: Growth inhibition of human COLO205 cells after 48 hrs by sulforhodamine B assay; type: functional; conditions: COLO 205, 48 h; how it was run: as §1
CAKI-1 = test: Growth inhibition of human Caki1 cells after 48 hrs by sulforhodamine B assay; type: functional; conditions: CAKI-1, 48 h; how it was run: as §1
EKVX = test: Growth inhibition of human EKVX cells after 48 hrs by sulforhodamine B assay; type: functional; how it was run: as §1
DU-145 = test: Growth inhibition of human DU145 cells after 48 hrs by sulforhodamine B assay; type: functional; conditions: DU-145, 48 h; how it was run: as §1
Malme-3M = test: Growth inhibition of human MALME-3M cells after 48 hrs by sulforhodamine B assay; type: functional; how it was run: as §1
SF-268 = test: Growth inhibition of human SF268 cells after 48 hrs by sulforhodamine B assay; type: functional; conditions: SF-268, 48 h; how it was run: as §1
OVCAR-4 = test: Growth inhibition of human OVCAR4 cells after 48 hrs by sulforhodamine B assay; type: functional; conditions: OVCAR-4, 48 h; how it was run: as §1
HOP-92 = test: Growth inhibition of human HOP92 cells after 48 hrs by sulforhodamine B assay; type: functional; conditions: HOP-92, 48 h; how it was run: as §1
HL-60(TB) = test: Growth inhibition of human HL-60(TB) cells after 48 hrs by sulforhodamine B assay; type: functional; conditions: HL-60, 48 h
How it was run: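 NCI 60-cell-line screen protocol: cells exposed to compound at five 10-fold dilutions from 10^-4 to 10^-8 M for the last 48 h of a 72 h incubation. Sulforhodamine B protein assay estimated viability/growth. GI50 (50% growth inhibition) derived; where not reached or exceeded, reported as greater or less than the highest or lowest concentration tested.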

BT-549 = test: Growth inhibition of human BT549 cells after 48 hrs by sulforhodamine B assay; type: functional; conditions: BT-549, 48 h; how it was run: as §1
OVCAR-8 = test: Growth inhibition of human OVCAR8 cells after 48 hrs by sulforhodamine B assay; type: functional; conditions: OVCAR-8, 48 h; how it was run: as §1
IGROV-1 = test: Growth inhibition of human IGROV1 cells after 48 hrs by sulforhodamine B assay; type: functional; conditions: IGROV-1, 48 h; how it was run: as §1
MOLT-4 = test: Growth inhibition of human MOLT4 cells after 48 hrs by sulforhodamine B assay; type: functional; conditions: MOLT-4, 48 h; how it was run: as §1
SK-MEL-28 = test: Growth inhibition of human SK-MEL-28 cells after 48 hrs by sulforhodamine B assay; type: functional; conditions: SK-MEL-28, 48 h; how it was run: as §1
HCT-15 = test: Growth inhibition of human HCT15 cells after 48 hrs by sulforhodamine B assay; type: functional; conditions: HCT-15, 48 h; how it was run: as §1
SF-539 = test: Growth inhibition of human SF539 cells after 48 hrs by sulforhodamine B assay; type: functional; conditions: SF-539, 48 h; how it was run: as §1
A549 = test: Growth inhibition of human A549 cells after 48 hrs by sulforhodamine B assay; type: functional; conditions: A549, 48 h; how it was run: as §1
SNB-19 = test: Growth inhibition of human SNB19 cells after 48 hrs by sulforhodamine B assay; type: functional; conditions: SNB-19, 48 h; how it was run: as §2
SK-MEL-5 = test: Growth inhibition of human SK-MEL-5 cells after 48 hrs by sulforhodamine B assay; type: functional; conditions: SK-MEL-5, 48 h; how it was run: as §1
T47D = test: Growth inhibition of human T47D cells after 48 hrs by sulforhodamine B assay; type: functional; how it was run: as §2
MT4 = test: Antiproliferative activity against human MT4 cells assessed as reduction of growth by MTT assay; type: functional, cell-based
How it was run: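 MT-4 lymphoblastoid T cells (ATCC) in RPMI 1640 with 10% FCS, penicillin/streptomycin, checked for mycoplasma. 1 × 10⁴ mock-infected cells per well with serial dilutions from a 100 mM DMSO stock. Incubated 4 days at 37 °C, viable cells counted by MTT. IC50 versus untreated controls by linear regression. Mean of three separate experiments.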

ACHN = test: Growth inhibition of human ACHN cells after 48 hrs by sulforhodamine B assay; type: functional; how it was run: as §1
SF-295 = test: Growth inhibition of human SF295 cells after 48 hrs by sulforhodamine B assay; type: functional; conditions: SF-295, 48 h; how it was run: as §1
KM12 = test: Growth inhibition of human KM12 cells after 48 hrs by sulforhodamine B assay; type: functional; conditions: KM12, 48 h; how it was run: as §1
UO-31 = test: Growth inhibition of human UO31 cells after 48 hrs by sulforhodamine B assay; type: functional; conditions: UO-31, 48 h; how it was run: as §2
MDA-MB-435 = test: Growth inhibition of human MDA-MB-435 cells after 48 hrs by sulforhodamine B assay; type: functional; conditions: MDA-MB-435, 48 h; how it was run: as §1
[2] = Growth inhibition of human […] cells after 48 hrs by sulforhodamine B assay; type: functional; how it was run: as §1
NCI-H322M = test: Growth inhibition of human NCI-H322M cells after 48 hrs by sulforhodamine B assay; type: functional; how it was run: as §1
786-0 = test: Growth inhibition of human 786-0 cells after 48 hrs by sulforhodamine B assay; type: functional; conditions: 786-0, 48 h; how it was run: as §1
TK-10 = test: Growth inhibition of human TK10 cells after 48 hrs by sulforhodamine B assay; type: functional; conditions: TK-10, 48 h; how it was run: as §2
K562 = test: Growth inhibition of human K562 cells after 48 hrs by sulforhodamine B assay; type: functional; conditions: K562, 48 h; how it was run: as §1
MCF7 = test: Growth inhibition of human MCF7 cells after 48 hrs by sulforhodamine B assay; type: functional; conditions: MCF7, 48 h; how it was run: as §1

CCOC(=O)/C(=C/N1CCNC1=S)C(=O)c1ccccc1
Activity [1]: inactive

COC(=O)/C(=C\N1CCNC1=S)C(C)=O
Activity [1]: inactive

COC(=O)/C(C#N)=C/N1CCNC1=S
Activity [1]: inactive

N#C/C(=C\N1CCNC1=S)C(=O)Nc1ccc(Cl)cc1
Activity [1]: inactive

CC(=O)/C(=C/N1CCN(C(=O)c2ccco2)C1=S)C(=O)c1ccccc1
GI50 (HOP-62): 11.7 µM | GI50 (NCI-H460): 7 µM | GI50 (PC-3): 17.1 µM | GI50 (UACC-62): 7.3 µM | GI50 (M14): 6.3 µM | GI50 (SNB-75): 10.9 µM | GI50 (SK-OV-3): 17.5 µM | GI50 (SR): 2.7 µM | GI50 (LOX IMVI): 8.9 µM | GI50 (MDA-MB-231): 9.5 µM | GI50 (HT-29): 16.9 µM | GI50 (U-251): 13.4 µM | GI50 (SW-620): 6.1 µM | GI50 (OVCAR-3): 17.2 µM | GI50 (HCT-116): 6.4 µM | GI50 (SN12C): 7.7 µM | GI50 (COLO 205): 16.5 µM | GI50 (CAKI-1): 9.3 µM | GI50 (EKVX): 7.9 µM | GI50 (DU-145): 11 µM | GI50 (Malme-3M): 9.3 µM | GI50 (SF-268): 10.7 µM | GI50 (OVCAR-4): 20.1 µM | GI50 (HOP-92): 11.1 µM | GI50 (HL-60(TB)): 8.2 µM | GI50 (BT-549): 5.6 µM | GI50 (OVCAR-8): 8.8 µM | GI50 (IGROV-1): 10.9 µM | GI50 (MOLT-4): 15.9 µM | GI50 (SK-MEL-28): 28 µM | GI50 (HCT-15): 4.7 µM | GI50 (SF-539): 1.1 µM | GI50 (A549): 10.8 µM | GI50 (SNB-19): 16.3 µM | GI50 (SK-MEL-5): 8.1 µM | GI50 (T47D): 4.3 µM | IC50 (MT4): 5 µM | GI50 (ACHN): 6.9 µM | GI50 (SF-295): 19.3 µM | GI50 (KM12): 8.4 µM | GI50 (UO-31): 8.8 µM | GI50 (MDA-MB-435): 10.7 µM | GI50 [2]: 3.8 µM | GI50 (NCI-H322M): 27.9 µM | GI50 (786-0): 11.2 µM | GI50 (TK-10): 10.6 µM | GI50 (K562): 6.7 µM | GI50 (MCF7): 1.3 µM

N#C/C(=C\N1CCNC1=S)C(N)=O
Activity [1]: inactive

CC(C)(C)C(=O)/C(C#N)=C/N1CCNC1=S
Activity [1]: inactive
